pIC50, pKi: −log10 of the molar value. The source made the active and inactive calls. The rule behind the calls is not given here.
Experiments:
[1] = molecular target: T1, Muscarinic acetylcholine receptor M4 (Homo sapiens, UniProt P08173); test: Displacement of [3H]-NMS from muscarinic M4 receptor (unknown origin) expressed in CHO-K1 cell membranes assessed as inhibition constant by radioligand competition analysis; set-up: species or system Cell membrane
T1 sequence (P08173 whole entry): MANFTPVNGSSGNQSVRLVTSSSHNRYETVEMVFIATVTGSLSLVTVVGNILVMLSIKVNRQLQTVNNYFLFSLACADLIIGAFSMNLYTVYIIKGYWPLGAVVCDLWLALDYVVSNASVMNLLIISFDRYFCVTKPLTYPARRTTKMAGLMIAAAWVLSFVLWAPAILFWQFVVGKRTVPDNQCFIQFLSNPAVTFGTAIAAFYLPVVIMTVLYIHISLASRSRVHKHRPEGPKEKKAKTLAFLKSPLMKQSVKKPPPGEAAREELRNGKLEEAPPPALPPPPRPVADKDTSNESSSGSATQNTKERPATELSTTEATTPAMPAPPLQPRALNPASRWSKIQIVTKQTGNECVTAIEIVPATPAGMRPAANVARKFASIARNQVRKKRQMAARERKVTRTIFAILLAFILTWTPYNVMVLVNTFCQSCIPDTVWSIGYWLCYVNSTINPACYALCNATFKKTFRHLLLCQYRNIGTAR
How it was run: (§1)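 Inhibition constants came from radioligand competition binding. Acetylcholine and atropine were included as positive controls for competitive binding. Values are given as mean ± SEM.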

[2] = molecular target: Muscarinic acetylcholine receptor M3 (Homo sapiens, UniProt P20309); test: Displacement of [3H]-NMS from muscarinic M3 receptor (unknown origin) expressed in CHO-K1 cell membranes assessed as inhibition constant by radioligand competition analysis; set-up: species or system Cell membrane; how it was run: as §1
[3] = molecular target: T2, Muscarinic acetylcholine receptor M2 (Homo sapiens, UniProt P08172); test: Displacement of [3H]-NMS from muscarinic M2 receptor (unknown origin) expressed in CHO-K1 cell membranes assessed as inhibition constant by radioligand competition analysis; set-up: species or system Cell membrane
T2 sequence (P08172 whole entry): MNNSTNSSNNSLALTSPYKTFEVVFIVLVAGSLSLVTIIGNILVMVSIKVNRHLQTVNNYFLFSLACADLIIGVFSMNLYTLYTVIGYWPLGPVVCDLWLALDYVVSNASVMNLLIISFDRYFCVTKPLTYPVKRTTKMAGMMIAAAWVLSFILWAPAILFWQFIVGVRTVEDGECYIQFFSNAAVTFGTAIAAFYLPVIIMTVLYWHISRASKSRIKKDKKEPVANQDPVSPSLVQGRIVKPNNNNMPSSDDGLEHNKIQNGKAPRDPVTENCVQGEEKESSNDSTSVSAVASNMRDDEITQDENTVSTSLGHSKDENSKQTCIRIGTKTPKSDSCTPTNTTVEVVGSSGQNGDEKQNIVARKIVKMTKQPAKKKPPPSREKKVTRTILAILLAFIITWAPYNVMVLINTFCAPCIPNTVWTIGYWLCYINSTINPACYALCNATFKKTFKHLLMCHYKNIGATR

[4] = molecular target: T3, Muscarinic acetylcholine receptor M1 (Homo sapiens, UniProt P11229); test: Displacement of [3H]-NMS from muscarinic M1 receptor (unknown origin) expressed in CHO-K1 cell membranes assessed as inhibition constant by radioligand competition analysis; set-up: species or system Cell membrane; how it was run: as §1
T3 sequence (P11229 whole entry): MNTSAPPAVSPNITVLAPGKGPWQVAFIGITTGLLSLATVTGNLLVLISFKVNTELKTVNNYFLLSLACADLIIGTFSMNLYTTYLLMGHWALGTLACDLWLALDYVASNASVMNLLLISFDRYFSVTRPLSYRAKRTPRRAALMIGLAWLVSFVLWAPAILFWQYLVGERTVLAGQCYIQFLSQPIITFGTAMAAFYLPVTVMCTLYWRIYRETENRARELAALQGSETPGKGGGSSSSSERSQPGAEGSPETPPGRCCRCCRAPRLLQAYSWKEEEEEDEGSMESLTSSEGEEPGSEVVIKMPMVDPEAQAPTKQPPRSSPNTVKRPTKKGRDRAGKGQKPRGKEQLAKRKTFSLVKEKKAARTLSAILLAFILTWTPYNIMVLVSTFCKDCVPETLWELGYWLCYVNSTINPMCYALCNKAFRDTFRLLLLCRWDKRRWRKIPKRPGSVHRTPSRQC

[5] = molecular target: T2, Muscarinic acetylcholine receptor M2; test: Antagonist activity at human muscarinic M2 receptor expressed in CHO cells co-expressing Galpha15 assessed as inhibition of acetylcholine-induced calcium mobilization relative to acetylcholine; type: functional, cell-based
[6] = molecular target: T4, Muscarinic acetylcholine receptor M2 (Homo sapiens) (UniProt P08172); test: Antagonist activity at muscarinic M2 receptor (unknown origin) at 100 uM by acetylcholine titration assay; details: filed as antagonist
T4 sequence (whole entry): T2 sequence (P08172 whole entry)
How it was run: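 Acetylcholine titration curves were run in a radioligand binding format, without and with test ligand at 100 μM. A rightward shift of the ACh curve was taken to indicate negative allosteric modulation, and no shift to indicate orthosteric antagonism.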

Muscarinic acetylcholine receptor M3, sequence (P20309 whole entry): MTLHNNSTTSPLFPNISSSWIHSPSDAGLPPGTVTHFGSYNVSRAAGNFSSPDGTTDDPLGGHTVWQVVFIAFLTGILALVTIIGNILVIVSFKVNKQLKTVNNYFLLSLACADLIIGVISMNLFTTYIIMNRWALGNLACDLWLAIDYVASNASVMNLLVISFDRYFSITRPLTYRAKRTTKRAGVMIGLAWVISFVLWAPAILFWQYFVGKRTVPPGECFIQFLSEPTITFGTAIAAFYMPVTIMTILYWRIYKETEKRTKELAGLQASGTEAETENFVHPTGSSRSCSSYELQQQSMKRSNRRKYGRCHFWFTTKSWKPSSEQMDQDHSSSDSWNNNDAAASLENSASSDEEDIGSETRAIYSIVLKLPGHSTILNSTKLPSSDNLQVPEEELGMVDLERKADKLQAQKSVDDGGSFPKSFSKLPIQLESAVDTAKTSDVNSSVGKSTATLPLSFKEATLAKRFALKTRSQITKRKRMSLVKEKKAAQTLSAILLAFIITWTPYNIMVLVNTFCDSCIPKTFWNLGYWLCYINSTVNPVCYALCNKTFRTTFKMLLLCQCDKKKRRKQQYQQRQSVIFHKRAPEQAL

Compound | pKi [1] | pKi [2] | pKi [3] | pKi [4] | pIC50 [5] | Activity [6]
CC1CCc2ccccc2N1CC(=O)N1CCCC1 (centres undefined) | 5.20 | < 4.00 | 5.61 | 4.35 | 5.31 | –
O=C(CCN1CCCc2ccccc21)N1CCCC(O)C1 (centres undefined) | 4.73 | 4.27 | 5.21 | 4.48 | 4.53 | –
O=C(CN1CCCc2cnccc21)N1CCCCC1 | 4.23 | 4.22 | 4.39 | < 4.00 | < 4.00 | –
Cc1ccc2c(c1)CCCN2CC(=O)N1CCCCC1 | 4.67 | 4.18 | 4.73 | 4.75 | 4.61 | –
CC1Cc2ccccc2N1CC(=O)N1CCCC1 (centres undefined) | 4.13 | 4.10 | 4.67 | 4.00 | < 4.00 | Active
CC1CCCCN1C(=O)CCN1CCCc2ccccc21 (centres undefined) | 5.28 | 5.07 | 5.49 | 5.20 | 5.50 | –
O=C(O)C1CCCN1C(=O)CCN1CCCc2ccccc21 (centres undefined) | 6.05 | 5.34 | 6.24 | 5.98 | 6.11 | –
O=C(CN1CCc2ccc(F)cc21)N1CCCC1 | < 4.00 | 4.02 | 4.30 | < 4.00 | 4.12 | –
O=C(CN1CCCc2ccccc21)N1CCCC1 | 5.86 | 5.13 | 6.41 | 5.54 | 6.21 | –
CC1CCCCN1CC(=O)n1c2ccccc2c2ccccc21 (centres undefined) | < 4.00 | < 4.00 | 4.02 | < 4.00 | 4.28 | –
O=C(CN1CCCc2ccc(O)cc21)N1CCCCC1 | 4.06 | < 4.00 | – | < 4.00 | – | –
CCn1c2ccccc2c2ccc(NCC(=O)N3CCCCC3)cc21 | 4.04 | 4.35 | – | 4.36 | – | –
O=C(CN1CCc2ccc(Br)cc21)N1CCCCC1 | < 4.00 | < 4.00 | < 4.00 | < 4.00 | < 4.00 | –
CC1Cc2ccccc2N1CC(=O)N1CCCCC1 (centres undefined) | < 4.00 | < 4.00 | < 4.00 | – | < 4.00 | Active
CC(C)(C)OC(=O)N1CCN(CC(=O)n2c3ccccc3c3ccccc32)CC1 | 4.59 | 4.66 | 4.64 | 4.89 | 4.73 | –
O=C(CN1CCCc2ccccc21)N1CCCCC1 | 5.91 | 4.96 | 6.38 | 5.54 | 6.36 | –
CC1CCc2ccccc2N1CC(=O)N1CCCCC1 (centres undefined) | 5.05 | 4.28 | 5.44 | 4.55 | 5.13 | –
O=C(CN1CCCc2cnccc21)N1CCCC1 | < 4.00 | 4.07 | 4.36 | 4.03 | < 4.00 | –

Results, then the compound that gave them:

pKi [1] | pKi [2] | pKi [3] | pKi [4] | pIC50 [5] | Activity [6] | Compound
5.67 | 5.14 | 6.19 | 6.19 | 5.99 | – | O=C(CCN1CCCc2ccccc21)NCc1cccs1
4.23 | < 4.00 | – | 5.95 | – | – | O=C(CCN1CCCc2ccccc21)Nc1nccs1
4.75 | 4.26 | – | 4.56 | – | – | CC1CCCC(C)N1C(=O)CCN1CCCc2ccccc21 (centres undefined)
5.14 | 4.50 | 5.44 | 4.94 | 4.97 | – | O=C(CCN1CCCc2ccccc21)N1CCCCC1CO (centres undefined)
4.97 | 4.97 | 5.48 | 5.25 | 5.85 | – | O=C(CCN1CCCc2ccccc21)Nc1ccc(Cl)cc1
5.39 | 4.58 | 6.04 | 5.03 | 6.47 | – | O=C(CCN1CCCc2ccccc21)Nc1cccc2ccccc12
5.24 | 4.94 | 5.77 | 5.35 | 4.92 | – | O=C(CCN1CCCc2ccccc21)N1CCC1
4.30 | < 4.00 | 4.78 | 4.29 | 4.15 | – | O=C(CCN1CCCc2ccccc21)N1CCC(O)C1 (centres undefined)
4.92 | < 4.00 | 5.64 | 5.30 | 6.37 | – | Cn1ccc2c(NC(=O)CCN3CCCc4ccccc43)cccc21
6.59 | 5.59 | – | 6.61 | – | – | O=C(CCN1CCCc2ccccc21)NC1CCCC1
6.80 | 5.76 | – | 6.64 | – | – | O=C(CCN1CCCc2ccccc21)NC1CCCCC1
6.54 | 6.01 | – | 6.52 | – | – | CC1CCN(C(=O)CCN2CCCc3ccccc32)CC1
5.19 | 4.89 | – | 5.69 | – | – | O=C(CCN1CCCc2ccccc21)NCc1cccc(F)c1
4.77 | 4.48 | 4.88 | 4.63 | 4.82 | – | O=C(CCN1CCCc2ccccc21)N1CCC(O)CC1
4.89 | 4.36 | 5.29 | 4.85 | 4.76 | – | O=C(CCN1CCCc2ccccc21)N1CCC[C@H]1CO
< 4.00 | < 4.00 | 4.19 | < 4.00 | < 4.00 | – | O=C(CCN1CCCc2ccccc21)Nc1ccc(O)cc1F
6.11 | 5.54 | 6.39 | 6.22 | 5.82 | – | CC1CCCN(C(=O)CCN2CCCc3ccccc32)C1 (centres undefined)
4.80 | 4.49 | 5.45 | 4.76 | 4.69 | – | COC1CN(C(=O)CCN2CCCc3ccccc32)C1
5.36 | 4.92 | 5.91 | 5.58 | 5.95 | – | O=C(CCN1CCCc2ccccc21)NCc1ccco1
4.93 | 4.49 | 5.29 | 4.85 | 4.72 | – | O=C(CCN1CCCc2ccccc21)N1CCCC1CO (centres undefined)
5.80 | 5.54 | 6.54 | 5.98 | 5.74 | – | O=C(CCN1CCCc2ccccc21)N1CCCC1
5.76 | 5.28 | 6.21 | 5.84 | 6.12 | – | O=C(CCN1CCCc2ccccc21)N1CCCC(CO)C1 (centres undefined)
5.95 | 5.45 | – | 5.94 | – | – | C[C@@H]1CCC[C@H](C)N1C(=O)CCN1CCCc2ccccc21
4.85 | 4.53 | – | 4.85 | – | – | O=C(CCN1CCCc2ccccc21)Nc1cccnn1
5.06 | 4.59 | 5.48 | 5.12 | 6.01 | – | Cn1ccc(NC(=O)CCN2CCCc3ccccc32)n1
6.67 | 6.11 | – | 6.58 | – | – | O=C(CCN1CCCc2ccccc21)Nc1ccccc1

Reference: ChEMBL document CHEMBL4673268, “The optimization of a novel selective antagonist for human M muscarinic acetylcholine receptor” (Bioorg Med Chem Lett, 2020)
